Data reported in PubChem BioAssay AID1296 (Columbia University Molecular Screening Center, 2008).
In all, about 130,000 compounds went through this assay and about 1,000 (0.77%) were called active. Another 1% or so got no clear call; they are omitted.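 The calls were made as follows: active = activation at 2 µM above a set limit, confirmed on inspection of the cell images; inconclusive = above the set limit but not confirmed on image inspection; inactive = the rest.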 For the sample, actives were picked, then their nearest neighbours and some compounds at random.

Experiment: activators of insulin promoter-driven GFP, primary screen, imaging, TRM-6 cells (human fetal islet line), eGFP reporter, cell count (AID 1296;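 as to activation: share of cells whose green reporter signal exceeds an intensity cutoff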)
Conditions: at 2 µM; activation: stronger effect = higher value, plate-scaled: unstimulated 0, stimulated control 100; normalized cell count: measured here: cell count (toxicity)
Summary of the method: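 System – TRM-6 insulin promoter–eGFP reporter cells · Probe or stimulus – 0.75 µM tamoxifen as reporter inducer · Dosing – single-point 2 µM compound dose · Incubation – tamoxifen pre-incubation 15 h overnight, then compound exposure 48 h at 37 °C · Measured by – fixed-cell fluorescence microscopy, eGFP plus Hoechst · Evaluation – percent GFP-positive cells normalized to per-plate controls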

| Structure (SMILES) | activation | normalized cell count |
| --- | --- | --- |
| COc1cc(NC(=O)CSc2nnc3ccc(-c4ccncc4)nn23)cc(OC)c1 | -5.26% (inactive) | 108% |
| COc1ccc(-c2nc3ccccc3n2CCC(C)C)cc1OC | -9.86% (inactive) | 74.4% |
| COC(=O)c1ccc(NC(=O)CSc2nnc(CNc3ccc(OC)cc3)n2C)cc1 | 0% (inactive) | 125% |
| CC(C)(C)N1CC(c2nc3ccccc3n2Cc2ccc(F)cc2)CC1=O (centres undefined) | 80% (active) | 127% |
| O=C(COc1ccccc1)N1CCc2ccccc2C1 | 3.45% (inactive) | 131% |
| COc1ccc(C(=O)CSc2n[nH]c(N)n2)cc1 | 7.41% (inactive) | 116% |
| COc1ccc(-n2nc3c(c2NC(=O)c2ccc(N4C(=O)CCC4=O)cc2)CSC3)cc1 | -5.88% (inactive) | 73.5% |
| Cc1ccc(C(C)(C)C)c(OCCCCN2CCCC2)c1 | -1.96% (inactive) | 97.2% |
| CC(C)(C)NC(=O)CN(C(=O)c1ccc(Cl)nc1)c1cccc2ccccc12 | 108% (inactive) | 93% |
| COC(=O)CSc1nc(C)c2ccc(OC)cc2n1 | 438% (active) | 69.4% |
| O=C(CSc1nc2ccccc2o1)N1c2ccccc2Sc2ccc(Cl)cc21 | -4.44% (inactive) | 77.2% |
| O=C1C(Cl)=C(N2CCOCC2)C(=O)N1c1ccccc1 | 0% (inactive) | 129% |
| COc1ccc(C2CC(c3cccs3)Nc3nnnn32)cc1 (centres undefined) | -78.6% (inactive) | 120% |
| O=C(CN(c1ccccc1)S(=O)(=O)c1ccc(Cl)cc1)Nc1ccccc1C(=O)N1CCCC1 | 93.5% (active) | 74.8% |
| CCOC(=O)c1c(NC(=O)C2CC=CCC2C(=O)O)sc(C)c1CC (centres undefined) | -5.88% (inactive) | 110% |
| CCOc1ccc(NC(=S)NC(=O)/C=C/c2ccc(OC)cc2)c([N+](=O)[O-])c1 | 8.82% (inactive) | 139% |
| Cc1cc(=O)oc(C)c1C(=O)N1CCCCC1 | 5.26% (inactive) | 82.9% |
| Cc1cccc(C)c1OC(=O)CSc1nnc(-c2ccccc2)o1 | 487% (active) | 75.9% |
| Cc1cccc(-n2cc(CN3CCN(C(=O)c4ncn[nH]4)CC3)c(-c3cccc(F)c3)n2)c1 | 0% (inactive) | 108% |
| CCNc1nc(NC(C)C)nc(N2CC(=O)N(CC(=O)OCC)C2=N)n1 | 344% (active) | 69.4% |
| Cc1ccccc1OCC(=O)NCC(=O)OCC(=O)c1ccc2ccccc2c1 | -2.78% (inactive) | 105% |
| Cc1nc(NC(=O)C2CCCCC2)sc1C | 0% (inactive) | 50% |

| Structure (SMILES) | activation | normalized cell count |
| --- | --- | --- |
| CC1=NNC(=O)C1CCC(=O)N/N=C\c1ccc(Cl)c(Cl)c1 (centres undefined) | 0% (inactive) | 124% |
| O=C(Nc1ccc(S(=O)(=O)N2CCc3ccccc3C2)cc1)c1ccccc1 | 407% (active) | 116% |
| Cc1ccc(S(=O)(=O)NC(=O)COc2ccccc2C)cc1 | -81.2% (inactive) | 150% |
| N#C/C(=C/c1ccc(N2CCOCC2)o1)C(=O)N1CCOCC1 | 7.69% (inactive) | 59.4% |
| CCN(CC(=O)NC(=O)NCc1ccccc1)Cc1nc2ccccc2c(=O)[nH]1 | 8.33% (inactive) | 68.7% |
| C=CCn1c(CCc2ccc(OC(C)C)cc2)n[nH]c1=S | 0% (inactive) | 117% |
| COCCn1c(SCC(=O)Nc2ccc3c(c2)CCC3)nc2ccccc2c1=O | 1.3% (inactive) | 117% |
| CCN(CC)CC1(O)CCN(C(=O)c2ccc(Cl)c(Cl)c2)CC1 | 275% (active) | 33.3% |
| CCc1ccc(NC(=O)Nc2ccncc2)cc1 | 268% (active) | 67.1% |
| COc1ccc(-c2noc(CSc3ccc(C)cc3)n2)cc1 | 521% (active) | 77.9% |
| O=C(COc1ccc2c(C(F)(F)F)cc(=O)oc2c1)Nc1ccc2c(c1)OCCO2 | 2.7% (inactive) | 112% |
| Cc1ccc(OC(=O)c2cc3ccccc3o2)cc1 | 79.3% (active) | 174% |
| CC1Cc2ccccc2N1C(=O)CSc1nc2ccccc2o1 (centres undefined) | 7.14% (inactive) | 87.7% |
| Cc1nn(-c2ccccn2)c2c1C(c1ccncc1)C1=C(CC(C)(C)CC1=O)N2 (centres undefined) | -6.9% (inactive) | 120% |
| COc1ccc(CS(=O)/C(Cl)=C(/Cl)C(=O)Nc2ccc(OC)nc2)cc1 (centres undefined) | 669% (active) | 10.6% |
| O=C(NCN1CCN(CCO)CC1)c1cnccn1 | 6.67% (inactive) | 83.1% |
| O=C(Cc1coc2ccc3ccccc3c12)NCc1cccs1 | -2.94% (inactive) | 153% |
| Cc1ccc2c(Cl)c(C(=O)NCCCn3ccnc3)sc2c1 | 352% (inactive) | 42% |
| COc1ccc(OC(C)C(=O)Nc2cccnc2)cc1 (centres undefined) | -8.57% (inactive) | 50% |
| N#CCC(=O)NC(=O)NCC1CC1 | 9.09% (inactive) | 118% |
| O=C(Nc1cccc(Cl)c1)Nc1nnc(-c2ccccc2)o1 | 4.65% (inactive) | 60.8% |
| Cn1nccc1CNC(=O)c1ccnn1C | 7.69% (inactive) | 127% |

| Structure (SMILES) | activation | normalized cell count |
| --- | --- | --- |
| CC(Sc1nncn1C)C(=O)Nc1cc(C(F)(F)F)ccc1N1CCOCC1 (centres undefined) | 0% (inactive) | 135% |
| Cc1ccsc1C1C(C#N)=C(N)OC2=C1C(=O)CC(C)(C)C2 (centres undefined) | 0% (inactive) | 62.4% |
| COc1ccc(CC(=O)Nc2ccc(-c3nnc(-c4ccccc4)o3)cc2)cc1 | 6.45% (inactive) | 115% |
| CCn1c(SCC(=O)Nc2nccs2)nnc1-c1ccco1 | 0% (inactive) | 131% |
| C=CCOc1c(Br)cc(/C=N\n2nnnc2N)cc1OC | 0% (inactive) | 53.2% |
| COc1cccc(NC(=O)CN(C)C(C)C(=O)Nc2ccc(C#N)cc2)c1 (centres undefined) | 8.11% (inactive) | 96.1% |
| Nc1ccc(-n2nncc2-c2ccco2)cc1 | 406% (active) | 53.5% |
| COc1cccc(OC)c1C(=O)Nc1ccc(Cc2ccncc2)cc1 | 6.67% (inactive) | 107% |
| O=C(Nc1ccncc1)c1c(F)cccc1F | -5.26% (inactive) | 90.9% |
| COc1cc(NC(=S)NCCSc2ccc(C)cc2)cc(OC)c1 | -3.12% (inactive) | 116% |
| COC(=O)c1ccc(Cc2ccccc2)o1 | -92.9% (inactive) | 83.1% |
| N#Cc1ccc(Oc2cc(C(F)(F)F)nc(-c3ccccn3)n2)cc1 | -9.09% (inactive) | 91.7% |
| CCOC(=O)c1c(NC(=O)CSc2nnc(C)c(=O)[nH]2)sc2c1CCC2 | 8.33% (inactive) | 125% |
| Cn1c(SCC(=O)N2CCCc3ccccc32)nc2ccccc2c1=O | 57.1% (inactive) | 100% |
| O=C(O)COc1ccc(/C=N/O)cc1Br | 8.33% (inactive) | 101% |
| O=C(CN1C(=O)NC2(CCCCCC2)C1=O)NC1CC1 | 542% (active) | 78.5% |
| CN(C)c1ccc(/C=C2\NC(=S)N(Cc3ccccc3)C2=O)cc1 | 170% [may fluoresce] (active) | 95.4% |
| O=C(NC1CC1)c1cccc(Br)c1 | -3.12% (inactive) | 91.1% |
| CC(O)c1nc2ccccc2n1Cc1ccc([N+](=O)[O-])cc1 (centres undefined) | -2.94% (inactive) | 149% |
| CN(c1ccccc1)c1ccc(/C=c2\s/c(=C(/C#N)C(=O)C(C)(C)C)n(Cc3ccco3)c2=O)cc1 | 178% (active) | 74.1% |
| O=C(c1ccccc1)c1ccc2nc(N3CCCCC3)c3nncn3c2c1 | 320% (active) | 70% |
| Cc1nc2ccccc2cc1C(=O)N/N=C/c1ccc([N+](=O)[O-])cc1 | -75% (inactive) | 81% |

| Structure (SMILES) | activation | normalized cell count |
| --- | --- | --- |
| O=C(CN1C(=O)NC2(CCCCC2)C1=O)NCCC1=CCCCC1 | -3.7% (inactive) | 86.8% |
| CCCCc1nc(NCc2ccccc2)c(C#N)c2c1CCCC2 | -3.7% (inactive) | 115% |
| O=C(CSCc1ccc([N+](=O)[O-])cc1)Nc1cccc(C(=O)Nc2ccccc2C(=O)O)c1 | 8.33% (inactive) | 107% |
| O=C(Nc1ccccc1F)c1ccc(Cn2cc(Br)cn2)cc1 | 0% (inactive) | 118% |
| CCOC(=O)N1CCN(C(=O)COc2ccc(Cl)cc2C)CC1 | 193% (inactive) | 63.4% |
| O=C(Nc1ccccc1C(=O)NCCCn1ccnc1)c1ccc(Cl)cc1Cl | 289% (inactive) | 61.3% |
| CC(=O)c1cc(-c2ccccc2)n(CCC(=O)NC2CCCCCC2)c1C | 5.71% (inactive) | 127% |
| CCCC(=O)C1CCN(Cc2ccccc2)CC1 | 0% (inactive) | 122% |
| Cc1onc(C(=O)NN)c1C(=O)N1CCN(C(c2ccccc2)c2ccccc2)CC1 | -81.8% (inactive) | 29.3% |
| CCOc1ccc(S(=O)(=O)Nc2ccncc2)c(C)c1C | -72.7% (inactive) | 133% |
| Cc1ccccc1C(OCCN(C)C)C1CCCCC1 (centres undefined) | -9.38% (inactive) | 72.9% |
| CN(C)c1nnnn1-c1ccc(Cl)cc1 | 0% (inactive) | 128% |
| CCN(CC)S(=O)(=O)c1cc(C(=O)Nc2ccccn2)ccc1C | 309% (inactive) | 42.6% |
| COC(=O)c1cc(OC)c(OC)cc1NC(=O)CSc1ccc(C)cc1 | 3.33% (inactive) | 108% |
| COc1ccc(OCC(=O)N2CCN(C(=O)COc3ccccc3)CC2)cc1 | 411% (active) | 70.2% |
| COC(=O)c1cc(C(=O)CSc2nc(C)cc(C)n2)ccc1O | -5.56% (inactive) | 111% |
| COc1ccc(-c2noc(-c3ccc(C)cc3)n2)cc1 | 1.41% (inactive) | 143% |
| Cc1nn(-c2ccccc2)c(C)c1/C=C/C(=O)OC(C)C(N)=O (centres undefined) | -68.8% (inactive) | 181% |
| CC(CNC(=O)c1ccc(N)cc1)NC(=O)c1ccc(N)cc1 (centres undefined) | 2.33% (inactive) | 108% |
| CCOC(=O)c1[nH]c2ccc(OC)cc2c1NC(=O)N1CCOCC1 | 3.57% (inactive) | 45.3% |
| COc1ccc(C(=O)N/N=c2\oc3ccccc3cc2C(N)=O)cc1 | 0% (inactive) | 70.8% |
